Active and inactive are the calls of the source. The calls are words filed in the database; no cut-off is given here.
How the values were obtained:
[1] = Cytotoxicity against pig LLC-PK11 cells after 48 hrs by neutral red assay relative to control; type: cell-based; conditions: Sus scrofa, LLC-PK11, 48 h
How it was run: (§1)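 Cells grown in RPMI-1640 with 10% bovine calf serum and amikacin at 37°C, 5% CO₂. Seeded 25,000 cells/well, grown 24 h, then exposed to compounds diluted in serum-free medium for 48 h. Viability by Neutral Red uptake, % decrease versus vehicle control. IC50 from dose curves, triplicate means. Doxorubicin positive control.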

Vero [2] = test: Cytotoxicity against African green monkey Vero cells after 48 hrs by neutral red assay relative to control; type: cell-based; conditions: chlorocebus sabaeus; how it was run: as §1
SK-OV-3 [3] = test: Cytotoxicity against human SKOV3 cells after 48 hrs by neutral red assay relative to control; type: cell-based; conditions: SK-OV-3, 48 h; how it was run: as §1
BT-549 [4] = test: Cytotoxicity against human BT549 cells after 48 hrs by neutral red assay relative to control; type: cell-based; conditions: BT-549, 48 h; how it was run: as §1
KB [5] = test: Cytotoxicity against human KB cells after 48 hrs by neutral red assay relative to control; type: cell-based; how it was run: as §1
SK-MEL [6] = test: Cytotoxicity against human SK-MEL cells after 48 hrs by neutral red assay relative to control; type: cell-based; how it was run: as §1
[7] = target: T1, Nitric oxide synthase, inducible (Mus musculus) (UniProt P29477); test: Antiinflammatory activity in mouse RAW264.7 cells assessed as inhibition of LPS-induced iNOS activity up to 25 ug/ml incubated for 30 mins prior to LPS challenge measured after 24 hrs by Griess assay; type: cell-based
T1 sequence (whole entry): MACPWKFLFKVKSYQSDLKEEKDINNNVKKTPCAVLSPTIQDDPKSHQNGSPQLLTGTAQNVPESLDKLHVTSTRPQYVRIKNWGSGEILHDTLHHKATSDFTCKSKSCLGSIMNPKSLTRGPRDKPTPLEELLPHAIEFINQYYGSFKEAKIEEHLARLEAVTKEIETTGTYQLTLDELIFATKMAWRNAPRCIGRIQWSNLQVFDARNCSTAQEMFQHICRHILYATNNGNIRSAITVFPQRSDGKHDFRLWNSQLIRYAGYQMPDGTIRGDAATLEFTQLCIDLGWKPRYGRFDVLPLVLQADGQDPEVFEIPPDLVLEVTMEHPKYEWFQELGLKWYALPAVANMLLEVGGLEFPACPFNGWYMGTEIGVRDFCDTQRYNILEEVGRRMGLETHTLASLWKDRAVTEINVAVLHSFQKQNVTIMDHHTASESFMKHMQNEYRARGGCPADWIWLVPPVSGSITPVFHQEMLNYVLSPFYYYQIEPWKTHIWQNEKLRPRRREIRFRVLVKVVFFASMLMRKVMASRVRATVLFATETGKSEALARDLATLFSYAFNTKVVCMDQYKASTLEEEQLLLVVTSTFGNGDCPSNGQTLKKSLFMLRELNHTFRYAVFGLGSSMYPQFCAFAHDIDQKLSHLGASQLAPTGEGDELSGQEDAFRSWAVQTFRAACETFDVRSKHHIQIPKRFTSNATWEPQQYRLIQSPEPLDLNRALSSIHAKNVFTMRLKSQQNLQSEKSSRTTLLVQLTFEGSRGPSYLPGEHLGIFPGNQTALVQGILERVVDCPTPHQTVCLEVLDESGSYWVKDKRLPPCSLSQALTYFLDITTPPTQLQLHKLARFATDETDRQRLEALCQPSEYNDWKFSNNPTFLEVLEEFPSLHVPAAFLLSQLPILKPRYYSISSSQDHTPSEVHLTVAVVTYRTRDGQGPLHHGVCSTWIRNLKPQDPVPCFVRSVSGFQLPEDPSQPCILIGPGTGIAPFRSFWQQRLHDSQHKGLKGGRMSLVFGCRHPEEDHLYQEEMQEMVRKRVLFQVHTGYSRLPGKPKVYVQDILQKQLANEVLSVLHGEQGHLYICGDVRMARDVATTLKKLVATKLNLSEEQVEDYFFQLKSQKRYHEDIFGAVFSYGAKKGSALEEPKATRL
How it was run: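 RAW264.7 macrophages seeded at 50,000 cells/well and grown 24 h to ≥75% confluency. Compounds in serum-free medium added 30 min before LPS (5 μg/mL), then 24 h incubation. Nitrite in the supernatant measured with Griess reagent.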

SW1353 = test: Antiinflammatory activity in human SW1353 cells assessed as inhibition of PMA-induced NF-kappaB activity up to 25 ug/ml incubated for 30 mins prior to PMA challenge measured after 8 hrs by luciferase reporter gene assay; type: cell-based
How it was run: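 SW1353 chondrosarcoma cells grown in DMEM/F12 with 10% FBS at 37 °C, 5% CO2. Cells electroporated with an NF-κB luciferase plasmid (50 μg/mL, 160 V, one 70-ms pulse) and plated at 1.25 × 10⁵ cells/well. After 24 h, compound was added 30 min before PMA (70 ng/mL), then 8 h incubation. Luciferase read-out as % inhibition vs vehicle; IC50 from dose curves. Sp-1 served as a counter-screen.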

[8] = Cytotoxicity against pig LLC-PK11 cells up to 25 ug/ml after 48 hrs by neutral red assay relative to control; type: cell-based, Sus scrofa; conditions: llc-pk11, 48 h
How it was run: (§2)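 Cells grown in RPMI-1640 with 10% bovine calf serum and amikacin at 37 °C, 5% CO2. Seeded at 25,000 cells/well and grown 24 h, then exposed 48 h to samples diluted in serum-free medium. Viability by Neutral Red; % decrease vs vehicle; IC50 from dose curves. Triplicate runs, mean reported; doxorubicin as positive control.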

Vero [9] = test: Cytotoxicity against African green monkey Vero cells up to 25 ug/ml after 48 hrs by neutral red assay relative to control; type: cell-based; conditions: chlorocebus sabaeus; how it was run: as §2
SK-OV-3 [10] = test: Cytotoxicity against human SKOV3 cells up to 25 ug/ml after 48 hrs by neutral red assay relative to control; type: cell-based; conditions: sk-ov-3, 48 h; how it was run: as §2
BT-549 [11] = test: Cytotoxicity against human BT549 cells up to 25 ug/ml after 48 hrs by neutral red assay relative to control; type: cell-based; conditions: bt-549, 48 h; how it was run: as §2
KB [12] = test: Cytotoxicity against human KB cells up to 25 ug/ml after 48 hrs by neutral red assay relative to control; type: cell-based; how it was run: as §2
SK-MEL [13] = test: Cytotoxicity against human SK-MEL cells up to 25 ug/ml after 48 hrs by neutral red assay relative to control; type: cell-based; how it was run: as §2
[14] = Antiinflammatory activity in human SW1353 cells assessed as inhibition of PMA-induced NF-kappaB activity incubated for 30 mins prior to PMA challenge measured after 8 hrs by luciferase reporter gene assay; type: cell-based
How it was run: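 SW1353 cells in DMEM/F12 with 10% FBS, electroporated with NF-κB luciferase plasmid (160 V, one 70-ms pulse), plated at 1.25 × 10⁵ cells/well. After 24 h, graded compound concentrations added 30 min before PMA 70 ng/mL, then 8 h incubation. Luciferase read-out, % inhibition versus vehicle, IC50 from dose curves. Sp-1 reporter served as nonspecific control.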

## COc1cccc2c1C(=O)c1c(O)c3c(c(O)c1C2=O)C[C@@](O)(C(=O)CO)C[C@@H]3O[C@H]1C[C@H](N)[C@H](O)[C@H](C)O1 [DOXORUBICIN]
[1]
  IC50: 790 nM
Vero [2]
  IC50: 920 nM
SK-OV-3 [3]
  IC50: 200 nM
BT-549 [4]
  IC50: 170 nM
KB [5]
  IC50: 220 nM
SK-MEL [6]
  IC50: 140 nM

## O=c1oc2ccccc2n1CCCCN1CCN(CCCn2c(=O)oc3ccccc32)CC1
[7]
  inhibition: inactive
SW1353
  inhibition: inactive
[8]
  Activity: Non-toxic
Vero [9]
  Activity: Non-toxic
SK-OV-3 [10]
  Activity: Non-toxic
BT-549 [11]
  Activity: Non-toxic
KB [12]
  Activity: Non-toxic
SK-MEL [13]
  Activity: Non-toxic

## O=c1sc2ccccc2n1CCCCCN1CCN(CCn2c(=O)sc3ccccc32)CC1
[14]
  IC50: 1710 nM
[8]
  Activity: Non-toxic
Vero [2]
  IC50: 23800 nM
SK-OV-3 [10]
  Activity: Non-toxic
BT-549 [11]
  Activity: Non-toxic
KB [12]
  Activity: Non-toxic
SK-MEL [13]
  Activity: Non-toxic

## O=c1sc2ccccc2n1CCCCN1CCN(CCCn2c(=O)sc3ccccc32)CC1
[14]
  IC50: 1710 nM
[1]
  IC50: 19200 nM
Vero [9]
  Activity: Non-toxic
SK-OV-3 [10]
  Activity: Non-toxic
BT-549 [11]
  Activity: Non-toxic
KB [12]
  Activity: Non-toxic
SK-MEL [13]
  Activity: Non-toxic

## O=c1oc2ccccc2n1CCCCN1CCN(CCCCn2c(=O)oc3ccccc32)CC1
[7]
  inhibition: inactive
SW1353
  inhibition: inactive
[8]
  Activity: Non-toxic
Vero [9]
  Activity: Non-toxic
SK-OV-3 [10]
  Activity: Non-toxic
BT-549 [11]
  Activity: Non-toxic
KB [12]
  Activity: Non-toxic
SK-MEL [13]
  Activity: Non-toxic

## c1ccc2oc(SCCCCN3CCN(CCCCSc4nc5ccccc5o4)CC3)nc2c1
[14]
  IC50: 1400 nM
[1]
  IC50: 23500 nM
Vero [9]
  Activity: Non-toxic
SK-OV-3 [10]
  Activity: Non-toxic
BT-549 [4]
  IC50: 22500 nM
KB [5]
  IC50: 25000 nM
SK-MEL [6]
  IC50: 25000 nM

## O=c1sc2ccccc2n1CCCCN1CCN(CCCCn2c(=O)sc3ccccc32)CC1
[7]
  inhibition: inactive
[14]
  IC50: 2280 nM
[8]
  Activity: Non-toxic
Vero [9]
  Activity: Non-toxic
SK-OV-3 [10]
  Activity: Non-toxic
BT-549 [11]
  Activity: Non-toxic
KB [12]
  Activity: Non-toxic
SK-MEL [13]
  Activity: Non-toxic

## O=c1oc2ccccc2n1CCCCCN1CCN(CCCCCn2c(=O)oc3ccccc32)CC1
[14]
  IC50: 3430 nM
[8]
  Activity: Non-toxic
Vero [2]
  IC50: 19400 nM
SK-OV-3 [10]
  Activity: Non-toxic
BT-549 [11]
  Activity: Non-toxic
KB [12]
  Activity: Non-toxic
SK-MEL [13]
  Activity: Non-toxic

## O=c1oc2ccccc2n1CCCN1CCN(CCn2c(=O)oc3ccccc32)CC1
[7]
  inhibition: inactive
SW1353
  inhibition: inactive
[8]
  Activity: Non-toxic
Vero [9]
  Activity: Non-toxic
SK-OV-3 [10]
  Activity: Non-toxic
BT-549 [11]
  Activity: Non-toxic
KB [12]
  Activity: Non-toxic
SK-MEL [13]
  Activity: Non-toxic

## O=c1sc2ccccc2n1CCCN1CCN(CCCn2c(=O)sc3ccccc32)CC1
SW1353
  inhibition: inactive
[1]
  IC50: 23500 nM
Vero [9]
  Activity: Non-toxic
SK-OV-3 [10]
  Activity: Non-toxic
BT-549 [11]
  Activity: Non-toxic
KB [12]
  Activity: Non-toxic
SK-MEL [13]
  Activity: Non-toxic

From ChEMBL document CHEMBL3596194, “Design, synthesis and biological evaluation of bivalent benzoxazolone and benzothiazolone ligands as potential anti-inflammatory/analgesic agents” (Bioorg Med Chem, 2015)
